In PMC6370590 (European journal of pharmaceutical sciences : official …, 2018):

What was measured:
[1] = target: T1, SUMO hTDP2^cat (Homo sapiens, UniProt O95551); test: SUMO hTDP2^cat fluorescence-based biochemical assay
T1 sequence (O95551 110-362): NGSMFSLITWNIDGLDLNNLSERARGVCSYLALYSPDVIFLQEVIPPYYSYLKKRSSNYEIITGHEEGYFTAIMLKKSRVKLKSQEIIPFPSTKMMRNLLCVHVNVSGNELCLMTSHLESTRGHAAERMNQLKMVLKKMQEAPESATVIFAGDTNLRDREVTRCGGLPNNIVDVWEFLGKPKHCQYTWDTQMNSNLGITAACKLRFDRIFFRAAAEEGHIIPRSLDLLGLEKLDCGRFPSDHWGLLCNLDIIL

[2] = target: T2, 14M_zTDP2^cat (humanized zebrafish TDP2 catalytic domain) (Danio rerio, UniProt Q5XJA0, A139S/C239T/C322L/D120S/K240R/K309Q/K314L/L136N/P317T/R321K/S320C/T315G/V316I/V319A/Y318A); test: 14M_zTDP2^cat fluorescence-based biochemical assay; details: for LE (ligand efficiency): LE = 1.4 x pIC50 / HAC; for LELP (ligand efficiency dependent lipophilicity): LELP = LE / cLogP as printed; for LLE (lipophilic ligand efficiency): LLE = pIC50 - cLogP; for TDP2 inhibition, SAR statement: compared with hit 11a
T2 sequence (Q5XJA0 120-369 D120S/L136N/A139S/C239T/K240R/K309Q/K314L/T315G/V316I/P317T/Y318A/V319A/S320C/R321K/C322L): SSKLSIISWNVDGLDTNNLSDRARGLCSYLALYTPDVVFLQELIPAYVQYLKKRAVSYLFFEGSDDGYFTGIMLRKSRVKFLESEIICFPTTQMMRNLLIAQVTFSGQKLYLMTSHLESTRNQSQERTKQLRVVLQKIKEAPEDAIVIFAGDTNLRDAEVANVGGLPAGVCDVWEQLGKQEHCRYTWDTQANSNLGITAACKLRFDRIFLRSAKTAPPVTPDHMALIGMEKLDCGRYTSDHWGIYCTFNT
Outline: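 Humanized zebrafish TDP2 catalytic domain (residues 120–369), 6.25 pM final, pre-incubated 10 min with test compound in pH 7.4 Tris buffer (10 mM MgCl₂, 80 mM KCl, 0.05% Tween-20, 1 mM DTT). Reaction started with 1 μM (final) FAM-phosphotyrosyl-GATCT-BHQ-1 substrate at 25 °C. Fluorescence ([…]) read kinetically over 60 min. % inhibition normalised to DMSO and no-enzyme controls. IC₅₀ fitted from 10–12 concentrations.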

For `COc1ccc2nc(NC(=N)N)nc(C)c2c1` [Compound 11a, 1-(6-Methoxy-4-methylquinazolin-2-yl) guanidine], the IC50 [1] was 113 ± 10 µM, the “LE (ligand efficiency)” value [2] was 0.32 and the “LELP (ligand efficiency dependent lipophilicity)” value [2] was 4.9. For the same molecule, the “LLE (lipophilic ligand efficiency)” value [2] was 2.3.
`CCOc1ccc2nc(NC(=N)N)nc(C)c2c1` [Compound 11b, 1-(6-Ethoxy-4-methylquinazolin-2-yl) guanidine] was tested, and the “TDP2 inhibition, SAR statement” value [2] was “did not interfere significantly with the activity”.
`Cc1nc(NC(=N)N)nc2ccc(Cl)cc12.Cl` [Compound 11c, 1-(6-Chloro-4-methylquinazolin-2-yl) guanidine hydrochloride] was tested, and the inhibitory activity ([2]; up to 200 µM, vs. 11a) was “abrogated completely the inhibitory activity”.
`COc1ccc2nc(Nc3nc(C)c(C)c(=O)[nH]3)nc(C)c2c1` [Compound 12a, 2-((6-Methoxy-4-methylquinazolin-2-yl)amino)-5,6-dimethylpyrimidin-4(3H)-one] was tested, and the “fold increase in potency over the original HTS hit 11a” value ([1]; ratio of IC50 values) was 6.4 fold.
In the case of `COc1ccc2nc(NC(=N)N)[nH]c(=O)c2c1` [Compound 15, 1-(6-Methoxy-4-oxo-3,4-dihydroquinazolin-2-yl)guanidine], the “TDP2 inhibition, SAR statement” value [2] is reported as “no inhibition was observed”.
In the case of `Cc1ccc(-c2nn3c(-c4ccco4)nnc3s2)cc1C` [Compound 19a, 6-(3,4-Dimethylphenyl)-3-(furan-2-yl)-[1,2,4]triazolo[3,4-b][1,3,4] thiadiazole], the “LE (ligand efficiency)” value [2] is reported as 0.30, the “LELP (ligand efficiency dependent lipophilicity)” value [2] is reported as 14 and the “LLE (lipophilic ligand efficiency)” value [2] is reported as 0.29.
For `COc1ccccc1-c1nn2c(-c3ccco3)nnc2s1` [Compound 19b, 3-(Furan-2-yl)-6-(2-methoxyphenyl)-[1,2,4]triazolo[3,4-b][1,3,4]thiadiazole], the TDP2 inhibition ([2]; concentrations up to 100 µM) was “did not exhibit significant TDP2 inhibition”.
